Calls of active or inactive are those of the source. No cut-off for these calls is given here.
Legend:
Mus musculus [1] = assay: Anticonvulsant activity in ip dosed CF-1 mouse model of subcutaneous pentylenetetrazole-induced seizure assessed as reduction in convulsions; type: functional
Procedure, shortened: (§1)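 Mice given test compound i.p.; pentylenetetrazole 85 mg kg⁻¹ in 0.9% NaCl injected subcutaneously into posterior midline of neck. Seizures observed for at least 30 min. Protected = no fore and/or hind limb clonus, jaw chomping or vibrissae twitching (3 to 5 s). Screening doses 30, 100, 300 mg kg⁻¹; read at 0.25, 0.5, 1.0, 4.0 h; scored as protected/tested.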

Mus musculus [2] = assay: Anticonvulsant activity in ip dosed CF-1 mouse model of subcutaneous pentylenetetrazole-induced seizure assessed as time required for reduction in convulsions; type: functional; procedure, shortened: as §1
[3] = Neurotoxicity in CF-1 mouse at 100 mg/kg, ip measured after 0.5 hrs by rotarod test; type: toxicity, organism-based; settings: in vivo
Procedure, shortened: (§2)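 Mice dosed i.p. were placed on a 1 in. knurled rod turning at 6 rpm. Toxicity was scored as failure to keep balance for at least 1 min, i.e. falling off three or more times. Results are reported as animals showing toxicity / animals tested at each time point.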

Rattus norvegicus [4] = assay: Anticonvulsant activity in Sprague-Dawley rat model of maximal electroshock-induced seizure assessed as suppression of tonic hind limb extension at 30 mg/kg, po measured at 2 hrs post dose; type: functional, organism-based
Procedure, shortened: (§3)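 Rats given 30 mg/kg p.o. and tested by maximal electroshock at 150 mA. Scored as number protected / number tested (4 per group) at 0.25, 0.5, 1, 2 and 4 h after dosing.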

[5] = Neurotoxicity in Sprague-Dawley rat at 30 mg/kg, po measured after 1 hr by rotarod test; type: toxicity, organism-based; settings: in vivo
Procedure, shortened: (§4)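 Rat neurotoxicity after i.p. or p.o. dosing was scored as animals impaired / animals tested at each time point. For p.o. dosing, TD50 was obtained by probit analysis.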

Mus musculus [6] = assay: Anticonvulsant activity in CF-1 mouse model of maximal electroshock-induced seizure assessed as suppression of tonic hind limb extension at 300 mg/kg, ip measured at 4 hrs post dose; type: functional, organism-based
Procedure, shortened: (§5)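 Mice dosed i.p. and given maximal electroshock at 50 mA. Read-out is protection, reported as number protected / number tested at 0.25, 0.5, 1 and 4 h after dosing.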

[7] = Neurotoxicity in CF-1 mouse at 30 mg/kg, ip measured after 4 hrs by rotarod test; type: toxicity, organism-based; settings: in vivo; procedure, shortened: as §2
[8] = Neurotoxicity in Sprague-Dawley rat at 30 mg/kg, po measured after 0.25 hrs by rotarod test; type: toxicity, organism-based; settings: in vivo; procedure, shortened: as §4
Mus musculus [9] = assay: Anticonvulsant activity in CF-1 mouse model of subcutaneous pentylenetetrazole-induced seizure assessed as reduction in convulsions at 30 mg/kg, ip measured at 4 hrs post dose; type: functional, organism-based
Procedure, shortened: (§6)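 Mice dosed i.p., then given pentylenetetrazole 85 mg/kg in 0.9% NaCl s.c. into the posterior midline of the neck. Seizures watched for at least 30 min. Scored as protected / tested at 0.5 and 4 h.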

Mus musculus [10] = assay: Anticonvulsant activity in CF-1 mouse model of subcutaneous pentylenetetrazole-induced seizure assessed as reduction in convulsions at 100 mg/kg, ip measured at 4 hrs post dose; type: functional, organism-based; procedure, shortened: as §6
[11] = Neurotoxicity in CF-1 mouse at 300 mg/kg, ip measured after 4 hrs by rotarod test; type: toxicity, organism-based; settings: in vivo; procedure, shortened: as §2
Mus musculus [12] = assay: Anticonvulsant activity in CF-1 mouse model of subcutaneous pentylenetetrazole-induced seizure assessed as reduction in convulsions at 300 mg/kg, ip measured at 0.5 hrs post dose; type: functional, organism-based; procedure, shortened: as §6
Mus musculus [13] = assay: Anticonvulsant activity in CF-1 mouse model of maximal electroshock-induced seizure assessed as suppression of tonic hind limb extension at 30 mg/kg, ip measured at 0.5 hrs post dose; type: functional, organism-based; procedure, shortened: as §5
[14] = Neurotoxicity in CF-1 mouse at 100 mg/kg, ip measured after 4 hrs by rotarod test; type: toxicity, organism-based; settings: in vivo; procedure, shortened: as §2
[15] = Neurotoxicity in Sprague-Dawley rat at 30 mg/kg, po measured after 4 hrs by rotarod test; type: toxicity, organism-based; settings: in vivo; procedure, shortened: as §4
Rattus norvegicus [16] = assay: Anticonvulsant activity in Sprague-Dawley rat model of maximal electroshock-induced seizure assessed as suppression of tonic hind limb extension at 30 mg/kg, po measured at 0.5 hrs post dose; type: functional, organism-based; procedure, shortened: as §3
Mus musculus [17] = assay: Anticonvulsant activity in CF-1 mouse model of maximal electroshock-induced seizure assessed as suppression of tonic hind limb extension at 100 mg/kg, ip measured at 4 hrs post dose; type: functional, organism-based; procedure, shortened: as §5
[18] = Neurotoxicity in CF-1 mouse at 30 mg/kg, ip measured after 0.5 hrs by rotarod test; type: toxicity, organism-based; settings: in vivo; procedure, shortened: as §2
[19] = Neurotoxicity in Sprague-Dawley rat at 30 mg/kg, po measured after 2 hrs by rotarod test; type: toxicity, organism-based; settings: in vivo; procedure, shortened: as §4
Mus musculus [20] = assay: Anticonvulsant activity in CF-1 mouse model of maximal electroshock-induced seizure assessed as suppression of tonic hind limb extension at 300 mg/kg, ip measured at 0.5 hrs post dose; type: functional, organism-based; procedure, shortened: as §5
Mus musculus [21] = assay: Anticonvulsant activity in CF-1 mouse model of maximal electroshock-induced seizure assessed as suppression of tonic hind limb extension at 100 mg/kg, ip measured at 1 hr post dose; type: functional, organism-based; procedure, shortened: as §5
[22] = Neurotoxicity in CF-1 mouse at 300 mg/kg, ip measured after 0.5 hrs by rotarod test; type: toxicity, organism-based; settings: in vivo; procedure, shortened: as §2
Mus musculus [23] = assay: Anticonvulsant activity in CF-1 mouse model of maximal electroshock-induced seizure assessed as suppression of tonic hind limb extension at 100 mg/kg, ip measured at 0.5 hrs post dose; type: functional, organism-based; procedure, shortened: as §5
Rattus norvegicus [24] = assay: Anticonvulsant activity in Sprague-Dawley rat model of maximal electroshock-induced seizure assessed as suppression of tonic hind limb extension at 30 mg/kg, po measured at 0.25 hrs post dose; type: functional, organism-based; procedure, shortened: as §3
[25] = Neurotoxicity in Sprague-Dawley rat at 30 mg/kg, po measured after 0.5 hrs by rotarod test; type: toxicity, organism-based; settings: in vivo; procedure, shortened: as §4
Mus musculus [26] = assay: Anticonvulsant activity in CF-1 mouse model of subcutaneous pentylenetetrazole-induced seizure assessed as reduction in convulsions at 100 mg/kg, ip measured at 0.5 hrs post dose; type: functional, organism-based; procedure, shortened: as §6
[27] = Neurotoxicity in CF-1 mouse at 100 mg/kg, ip measured after 1 hr by rotarod test; type: toxicity, organism-based; settings: in vivo; procedure, shortened: as §2
Mus musculus [28] = assay: Anticonvulsant activity in CF-1 mouse model of subcutaneous pentylenetetrazole-induced seizure assessed as reduction in convulsions at 300 mg/kg, ip measured at 4 hrs post dose; type: functional, organism-based; procedure, shortened: as §6
Mus musculus [29] = assay: Anticonvulsant activity in CF-1 mouse model of subcutaneous pentylenetetrazole-induced seizure assessed as reduction in convulsions at 30 mg/kg, ip measured at 0.5 hrs post dose; type: functional, organism-based; procedure, shortened: as §6
Mus musculus [30] = assay: Anticonvulsant activity in CF-1 mouse model of maximal electroshock-induced seizure assessed as suppression of tonic hind limb extension at 30 mg/kg, ip measured at 4 hrs post dose; type: functional, organism-based; procedure, shortened: as §5
Rattus norvegicus [31] = assay: Anticonvulsant activity in Sprague-Dawley rat model of maximal electroshock-induced seizure assessed as suppression of tonic hind limb extension at 30 mg/kg, po measured at 1 hr post dose; type: functional, organism-based; procedure, shortened: as §3
Mus musculus [32] = assay: Anticonvulsant activity in CF-1 mouse assessed as protection against 44 mA current-induced seizure at 100 mg/kg, ip after 0.5 hrs by 6 Hz psychomotor test; type: functional, organism-based
Procedure, shortened: (§7)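 Mice dosed i.p. (30, 100, 300 mg/kg; one line at 120 mg/kg read at 15 min). Corneal stimulation at 6 Hz, 44 mA for 3 s from a constant-current device induces a psychomotor seizure with stunned posture, forelimb automatisms, clonus, vibrissae twitching and Straub tail. Scored as number of animals protected / number tested (4 per group) at 0.5 and 2 h.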

Mus musculus [33] = assay: Anticonvulsant activity in CF-1 mouse assessed as protection against 44 mA current-induced seizure at 30 mg/kg, ip after 0.5 hrs by 6 Hz psychomotor test; type: functional, organism-based; procedure, shortened: as §7
Mus musculus [34] = assay: Anticonvulsant activity in CF-1 mouse model of maximal electroshock-induced seizure assessed as suppression of tonic hind limb extension at 30 mg/kg, ip measured at 2 hrs post dose; type: functional, organism-based
Mus musculus [35] = assay: Anticonvulsant activity in CF-1 mouse assessed as protection against 44 mA current-induced seizure at 300 mg/kg, ip after 0.5 hrs by 6 Hz psychomotor test; type: functional, organism-based; procedure, shortened: as §7
Mus musculus [36] = assay: Anticonvulsant activity in CF-1 mouse assessed as protection against 44 mA current-induced seizure at 100 mg/kg, ip after 2 hrs by 6 Hz psychomotor test; type: functional, organism-based; procedure, shortened: as §7
[37] = Neurotoxicity in CF-1 mouse at 30 mg/kg, ip measured after 2 hrs by rotarod test; type: toxicity, organism-based; settings: in vivo; procedure, shortened: as §2
[38] = Neurotoxicity in CF-1 mouse at 300 mg/kg, ip measured after 2 hrs by rotarod test; type: toxicity, organism-based; settings: in vivo; procedure, shortened: as §2
Mus musculus [39] = assay: Anticonvulsant activity in CF-1 mouse assessed as protection against 44 mA current-induced seizure at 30 mg/kg, ip after 2 hrs by 6 Hz psychomotor test; type: functional, organism-based; procedure, shortened: as §7
Mus musculus [40] = assay: Anticonvulsant activity in CF-1 mouse model of maximal electroshock-induced seizure assessed as suppression of tonic hind limb extension at 100 mg/kg, ip measured at 2 hrs post dose; type: functional, organism-based
[41] = Neurotoxicity in CF-1 mouse at 100 mg/kg, ip measured after 2 hrs by rotarod test; type: toxicity, organism-based; settings: in vivo; procedure, shortened: as §2
Mus musculus [42] = assay: Anticonvulsant activity in CF-1 mouse assessed as protection against 44 mA current-induced seizure at 300 mg/kg, ip after 2 hrs by 6 Hz psychomotor test; type: functional, organism-based; procedure, shortened: as §7
Mus musculus [43] = assay: Anticonvulsant activity in CF-1 mouse assessed as protection against 44 mA current-induced seizure at 40 to 80 mg/kg, ip after 0.5 hrs by 6 Hz psychomotor test; type: functional
[44] = Neurotoxicity in Sprague-Dawley rat at 100 mg/kg, ip measured after 2 hrs by rotarod test; type: toxicity, organism-based; settings: Sprague-Dawley, in vivo; procedure, shortened: as §4

CC(=O)[C@H]1CC[C@H]2[C@@H]3CC[C@H]4C[C@H](O)CC[C@]4(C)[C@H]3CC[C@]12C [BREXANOLONE]
ED50 (Mus musculus [1]): 13.7 mg/kg | Time (Mus musculus [2]): 0.17 h

Cc1cccc(C)c1OCC(=O)NCC(C)O (configuration not stated)
Activity [3]: Non-Toxic | Activity (Rattus norvegicus [4]): inactive | Activity [5]: Non-Toxic | Activity (Mus musculus [6]): inactive | Activity [7]: Non-Toxic | Activity [8]: Non-Toxic | Activity (Mus musculus [9]): inactive | Activity (Mus musculus [10]): inactive | Activity [11]: Non-Toxic | Activity (Mus musculus [12]): inactive | Activity (Mus musculus [13]): inactive | Activity [14]: Non-Toxic | Activity [15]: Non-Toxic | Activity (Rattus norvegicus [16]): inactive | Activity (Mus musculus [17]): inactive | Activity [18]: Non-Toxic | Activity [19]: Non-Toxic | Activity (Mus musculus [20]): Active | Activity (Mus musculus [21]): inactive | Activity [22]: Toxic | Activity (Mus musculus [23]): inactive | Activity (Rattus norvegicus [24]): inactive | Activity [25]: Non-Toxic | Activity (Mus musculus [26]): inactive | Activity [27]: Non-Toxic | Activity (Mus musculus [28]): inactive | Activity (Mus musculus [29]): inactive | Activity (Mus musculus [30]): inactive | Activity (Rattus norvegicus [31]): inactive

Cc1cccc(C)c1OCC(=O)N[C@H]1CC[C@H](OC(=O)COc2c(C)cccc2C)CC1
Activity [3]: Non-Toxic | Activity (Mus musculus [32]): inactive | Activity (Mus musculus [33]): inactive | Activity (Mus musculus [34]): inactive | Activity (Mus musculus [35]): inactive | Activity (Mus musculus [36]): inactive | Activity [37]: Non-Toxic | Activity (Mus musculus [13]): inactive | Activity [38]: Non-Toxic | Activity (Mus musculus [39]): inactive | Activity [18]: Non-Toxic | Activity (Mus musculus [20]): inactive | Activity [22]: Non-Toxic | Activity (Mus musculus [40]): inactive | Activity [41]: Non-Toxic

Cc1cccc(OCC(=O)N[C@H]2CC[C@H](O)CC2)c1C
Activity [3]: Non-Toxic | Activity (Mus musculus [33]): inactive | Activity (Mus musculus [34]): inactive | Activity (Mus musculus [36]): inactive | Activity [37]: Non-Toxic | Activity (Mus musculus [13]): inactive | Activity [38]: Non-Toxic | Activity (Mus musculus [39]): inactive | Activity [18]: Non-Toxic | Activity (Mus musculus [20]): Active | Activity (Mus musculus [23]): inactive | Activity (Mus musculus [40]): inactive | Activity (Mus musculus [42]): Active | Activity [41]: Non-Toxic

NC(=O)N1c2ccccc2C=Cc2ccccc21 [CARBAMAZEPINE]
%max (Mus musculus [43]): 75% | TD50 at 2 h [44]: 364 mg/kg
